Test results: ChEMBL document CHEMBL4825730, “Discovery of a First-in-Class Inhibitor of the PRMT5-Substrate Adaptor Interaction” (J Med Chem, 2021)
Converted amounts (≈) assume the structure as drawn. The source made the active and inactive calls. The rule behind the calls is not given here.

Tests used:
[1] = Stability in mouse plasma assessed as compound remaining relative to control; type: ADME, cell-free
[2] = Solubility in PBS buffer; type: physicochemical
[3] = Stability in human plasma assessed as compound remaining relative to control; type: ADME, cell-free
[4] = target: PRMT5/MEP50 complex (Homo sapiens, UniProt O14744); test: Displacement of fluorophore-labeled RIOK1 from human PRMT5/WDR77 hetero octameric complex expressed in Sf9 cells by competition fluorescence polarization (FP) assay
Chain of PRMT5/MEP50 complex (O14744 whole entry): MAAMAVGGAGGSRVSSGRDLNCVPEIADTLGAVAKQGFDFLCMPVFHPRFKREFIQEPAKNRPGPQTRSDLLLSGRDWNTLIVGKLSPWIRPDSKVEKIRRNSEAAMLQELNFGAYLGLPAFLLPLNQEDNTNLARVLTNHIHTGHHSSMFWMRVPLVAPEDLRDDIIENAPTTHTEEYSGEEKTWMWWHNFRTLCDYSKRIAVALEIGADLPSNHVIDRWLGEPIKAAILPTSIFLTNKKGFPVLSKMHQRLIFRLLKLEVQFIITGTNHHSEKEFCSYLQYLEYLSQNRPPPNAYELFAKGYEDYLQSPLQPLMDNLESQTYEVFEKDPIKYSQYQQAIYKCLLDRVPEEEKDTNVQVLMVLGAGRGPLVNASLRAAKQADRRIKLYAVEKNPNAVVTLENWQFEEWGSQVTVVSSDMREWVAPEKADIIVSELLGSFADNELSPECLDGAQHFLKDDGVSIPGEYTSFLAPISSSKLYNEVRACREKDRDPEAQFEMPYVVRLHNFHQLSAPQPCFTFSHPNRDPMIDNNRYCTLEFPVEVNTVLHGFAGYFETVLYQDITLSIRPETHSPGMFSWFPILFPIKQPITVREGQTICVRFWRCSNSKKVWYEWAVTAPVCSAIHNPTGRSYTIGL
Chain of PRMT5/MEP50 complex (Q9BQA1 whole entry, further chain): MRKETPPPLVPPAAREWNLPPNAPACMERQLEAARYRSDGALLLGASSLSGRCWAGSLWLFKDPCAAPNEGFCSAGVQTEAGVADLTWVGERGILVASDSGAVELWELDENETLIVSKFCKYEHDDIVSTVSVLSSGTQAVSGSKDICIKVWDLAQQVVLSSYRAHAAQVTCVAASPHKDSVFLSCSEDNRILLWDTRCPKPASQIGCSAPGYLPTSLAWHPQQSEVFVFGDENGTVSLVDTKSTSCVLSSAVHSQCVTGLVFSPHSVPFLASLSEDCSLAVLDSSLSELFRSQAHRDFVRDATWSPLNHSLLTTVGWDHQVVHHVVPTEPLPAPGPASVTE

[5] = target: T1, Protein arginine N-methyltransferase 5 (Homo sapiens, UniProt O14744); test: Covalent inhibition of human PRMT5 assessed as initial binding constant by LC-MS analysis
T1 sequence (O14744 whole entry): as the sequence (O14744 whole entry) above

[6] = Disruption of human N-terminal SmBiT peptide-tagged PRMT5/N-terminal LgBiT tagged RIOK1 complex expressed in intact HEK293T cells measured after 40 mins by NanoBiT assay; type: cell-based; conditions: HEK-293T
[7] = target: T1, Protein arginine N-methyltransferase 5; test: Covalent inhibition of human PRMT5 assessed maximum potential inactivation rate by LC-MS analysis
[8] = target: T1, Protein arginine N-methyltransferase 5; test: Covalent inhibition of human PRMT5 assessed as Kinact/Ki ratio by LC-MS analysis
[9] = target: Methylosome protein WDR77 (Homo sapiens) (UniProt Q9BQA1); test: Binding affinity to human wild type WDR77 assessed as increase in protein mass by deconvoluted mass spectra analysis
Chain of Methylosome protein WDR77 (Homo sapiens) (Q9BQA1 whole entry): as the sequence (Q9BQA1 whole entry, further chain) above
Method in brief: (§1)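 Purified untagged PRMT5:WDR77 (Sf9 co-expressed) exchanged into 10 mM HEPES 7.4, 150 mM NaCl, 1 mM TCEP. Protein diluted to 10 μM; 10 μL protein plus 1 μL compound (0.5 mM stock in DMSO) or DMSO in 90 μL buffer, 4 h at RT. Intact mass by LC-ToF on C4 column at 80 °C, positive ESI, spectra deconvoluted by MaxEnt1.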

[10] = target: T1, Protein arginine N-methyltransferase 5; test: Binding affinity to human wild type PRMT5 assessed as increase in protein mass by deconvoluted mass spectra analysis; method in brief: as §1
[11] = system: Protein arginine N-methyltransferase 5 (Homo sapiens), O14744 [C278A]; test: Binding affinity to human PRMT5 C278A mutant assessed as increase in protein mass by deconvoluted mass spectra analysis; method in brief: as §1
Chain of Protein arginine N-methyltransferase 5 (Homo sapiens), O14744 [C278A] (O14744 whole entry C278A): as the sequence (O14744 whole entry) above, with C278A counted along it

[12] = Displacement of fluorophore-labeled RIOK1 from human PRMT5 C278A mutant/WDR77 hetero octameric complex expressed in Sf9 cells by competition fluorescence polarization (FP) assay
Method in brief: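 Competition FP with Sf9-expressed untagged PRMT5:WDR77 (WT or C278A) at 200 nM protomer and 10 nM fluorophore-labeled RIOK1 PBM peptide probe. […] Incubated at RT, read at 40 min, 8-point dose range, triplicate. Normalized to DMSO (100) and unlabeled peptide control at 20 μM (0).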

[13] = target: PRMT5/MEP50 complex (Homo sapiens) (UniProt O14744+Q9BQA1); test: Displacement of full-length pICIn protein from human PRMT5/WDR77 hetero octameric complex at 2 uM pretreated by SPR competition assay

| Compound | Stabilty [1] [%] | solubility [2] [µM] | Stabilty [3] [%] | IC50 [4] [µM] | other results |
| --- | --- | --- | --- | --- | --- |
| COc1ccc(NC(=O)Cn2ncc(Cl)c(Cl)c2=O)cc1S(=O)(=O)NCCc1ccccn1 |  | 96 (≈ 49.2 µg/mL) |  | 23.3 |  |
| Cc1ccc(NC(=O)Cn2ncc(Cl)c(Cl)c2=O)cc1S(=O)(=O)NCCc1cccnc1 | 21 | 88 (≈ 43.7 µg/mL) | 100 | 4.6 |  |
| Cc1ccc(NC(=O)Cn2ncc(Cl)cc2=O)cc1S(=O)(=O)NCCc1ccccn1 |  |  |  | 72.9 | Ki [5]: 36 µM |
| Cc1ccc(NC(=O)C(C)n2ncc(Cl)c(C)c2=O)cc1S(=O)(=O)NCCc1ccccn1 (racemic) |  |  |  | > 200 |  |
| Cc1ccc(NC(=O)Cn2nccc(Cl)c2=O)cc1S(=O)(=O)NCCc1ccccn1 |  |  |  | > 200 | IC50 [6]: > 100 µM |
| Cc1ccc(NC(=O)Cn2ncc(F)cc2=O)cc1S(=O)(=O)NCCc1ccccn1 |  |  |  | 35.6 | Ki [5]: 58 µM |
| Nc1nc2cc(CC[C@H]3C[C@@H](n4ccc5c(N)ncnc54)[C@H](O)[C@@H]3O)ccc2cc1Br [ONAMETOSTAT] |  | 7 (≈ 3.38 µg/mL) |  |  |  |
| Cc1ccc(NC(=O)Cn2ncc(F)c(Cl)c2=O)cc1S(=O)(=O)NCCc1ccccn1 |  |  |  | 0.37 |  |
| Cc1ccc(NC(=O)[C@@H](C)n2ncc(Cl)c(Cl)c2=O)cc1S(=O)(=O)NCCc1ccccn1 | 97 | 70 (≈ 35.7 µg/mL) | 95 | 55.4 | Kinact [7]: 1.05 min⁻¹; Ratio [8]: 226 M⁻¹ s⁻¹; Ki [5]: 78 µM |
| Cc1ccc(NC(=O)[C@H](C)n2ncc(Cl)c(Cl)c2=O)cc1S(=O)(=O)NCCc1ccccn1 | 92 | 64 (≈ 32.7 µg/mL) | 92 | 0.3 | Kinact [7]: 1.95 min⁻¹; Ratio [8]: 14600 M⁻¹ s⁻¹; Ki [5]: 2 µM |
| O=C(NC[C@H](O)CN1CCc2ccccc2C1)c1cc(NC2COC2)ncn1 |  | 101 (≈ 38.7 µg/mL) |  |  |  |
| O=C(Cn1ncc(Cl)c(Cl)c1=O)Nc1cccc(S(=O)(=O)NCCc2ccccn2)c1 |  | 19 (≈ 9.16 µg/mL) |  | 19.2 |  |
| Cc1ccc(NC(=O)Cn2ncc(Cl)c(Cl)c2=O)nc1S(=O)(=O)NCCc1ccccn1 | 75 | 5 (≈ 2.49 µg/mL) | 96 | 4.5 |  |
| Cc1ccc(NC(=O)Cn2ncc(F)c(C)c2=O)cc1S(=O)(=O)NCCc1ccccn1 |  |  |  | 72.1 |  |
| Cc1ccc(NC(=O)Cn2ncc(Cl)c(Cl)c2=O)cc1S(=O)(=O)NCCc1ccncc1 | 2 | 93 (≈ 46.2 µg/mL) | 92 | 2.5 |  |
| Cc1ccc(NC(=O)Cn2ncc(Cl)c(Cl)c2=O)cc1S(=O)(=O)NCCc1ccccn1 |  |  |  | 2.2 | Activity [9]: inactive; Activity [10]: Active; Activity [11]: inactive; Ki [5]: 8 µM; IC50 [12]: > 100 µM; Activity [13]: Active |
| CCc1ccc(NC(=O)Cn2ncc(Cl)c(Cl)c2=O)cc1S(=O)(=O)NCCc1ccccn1 |  | 12 (≈ 6.12 µg/mL) |  | 4.2 |  |
| Cc1ccc(N(C)C(=O)[C@H](C)n2ncc(Cl)cc2=O)cc1S(=O)(=O)NCCc1ccccn1 |  | 114 (≈ 55.9 µg/mL) |  | > 200 |  |

Now from value to compound, other results behind:

| Stabilty [1] [%] | solubility [2] [µM] | Stabilty [3] [%] | IC50 [4] [µM] | Compound | other results |
| --- | --- | --- | --- | --- | --- |
| 86 | 86 (≈ 43.9 µg/mL) | 89 | > 200 | Cc1ccc(N(C)C(=O)Cn2ncc(Cl)c(Cl)c2=O)cc1S(=O)(=O)NCCc1ccccn1 |  |
|  | 98 (≈ 40.4 µg/mL) |  | > 200 | CN(C)S(=O)(=O)N1CCCC(NC(=O)Cn2ncc(Cl)c(Cl)c2=O)C1 (stereo not given) |  |
| 0 | 98 (≈ 47.9 µg/mL) | 84 | 5.4 | Cc1ccc(NC(=O)Cn2ncc(Cl)c(Cl)c2=O)cc1S(=O)(=O)N1CCCN(C)CC1 |  |
|  | 14 (≈ 7.15 µg/mL) |  | 6.1 | Cc1cc(C)c(S(=O)(=O)NCCc2ccccn2)cc1NC(=O)Cn1ncc(Cl)c(Cl)c1=O |  |
|  | 7.6 (≈ 3.19 µg/mL) |  |  | Cc1cnc(NC(=O)Cn2ncc(Cl)c(Cl)c2=O)cc1S(=O)(=O)N(C)C |  |
| 0 | 89 (≈ 42.2 µg/mL) | 72 | 10.1 | Cc1ccc(NC(=O)Cn2ncc(Cl)c(Cl)c2=O)cc1S(=O)(=O)N1CCN(C)CC1 |  |
|  |  |  | 14.1 | Cc1ccc(NC(=O)Cn2ncc(Cl)c(Cl)c2=O)cc1S(=O)(=O)N(C)C |  |
| 3 | 96 (≈ 47 µg/mL) | 70 | > 200 | Cc1ncc(NC(=O)Cn2ncc(Cl)c(Cl)c2=O)cc1S(=O)(=O)N1CCCN(C)CC1 |  |
|  | 3.7 (≈ 1.89 µg/mL) |  | 2.5 | Cc1cc(NC(=O)Cn2ncc(Cl)c(Cl)c2=O)cc(S(=O)(=O)NCCc2ccccn2)c1C |  |
|  | 7.8 (≈ 3.98 µg/mL) |  | 39 | Cc1ccc(NC(=O)Cn2ncc(Cl)c(Cl)c2=O)c(C)c1S(=O)(=O)NCCc1ccccn1 |  |
|  | 0.8 (≈ 0.367 µg/mL) |  | 12.7 | Cc1ccc(NC(=O)Cn2ncc(Cl)c(Cl)c2=O)cc1S(=O)(=O)N1CCCCC1 |  |
